The record followed here is the RNAGym collection of RNA variant scans (doi:10.1126/science.aae0568).

B1: tRNA (parent)
chain: GUUCCGUUGGCGUAAUGGUAACGCGUCUCCCUCCUAAGGAGAAGACUGCGGGUUCGAGUCCCGUACGGAACG

Variants at the floor of the assay were thinned out.

In this data set the parent is B1. Nature of the data set: yeast fitness relative to wild type (ratio to wild type); higher = fitter; tRNA-Arg(CCU), competitive growth, 37 C, YPD. A digest of the protocol:
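Amplicons of the tRNA-Arg(CCU) gene were sequenced, 100-nucleotide paired-end, from the start population and from each end population of a pooled yeast competition. The competition, in six parallel replicates, lasted 24 hours in YPD at 37°C. Fitness relative to wild type was calculated from changes in genotype frequencies. Genotypes had to have ≥ 100 starting reads, and estimates < 0.5 were set to 0.5.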
Consider GUUCCGUUGGGGUAAUGGUAACGCGUCUCCCUCCUAAGGAGAAGACUGCGGGUUCGAGUCGCGUACGGUACG [C11G C61G A69U], for which the yeast fitness was at most 0.5.

Take GUUCCGUUGGGGUAAUCGUAACGCGUCUCCCUCAUAAGGAGACGACUGCGGGUUCCAGUCACGUCCGGAACG [C11G G17C C34A A43C G56C C61A A65C]: the yeast fitness was at most 0.5. As for GUUCCGUUGGGGUAAUGGUAACGCGUCUCCCUCCUAAGGAGAAGACUGCGGGUUCGAGUCCCGUAUGGCACG [C11G C66U A69C], the figure is at most 0.5; as for GUUCCGUUGGGAUAAUGGUAACGAGUCUCGCUCCUAAGGAGAAGAUUGCGGGUUCGAGUCCCGUAGGGAACG [C11G G12A C24A C30G C46U C66G], 0.585; as for GUUCCGUUGGGGUAAUGGUAACGCGUCUCCCUCCUAAGGAGAAGACUGCGGGUUCGAGUCCCGUAGGCAACG [C11G C66G G68C], at most 0.5.

Turning to GUUCCGUUGGGGUAAUGGUAACGCGUCUCCCUCCUAAGGAGAAGACUGUGGGUUCGAGUCACGUACGGAGCG [C11G C49U C61A A70G], the yeast fitness is at most 0.5. Turning to GUUCCGUUGGGAUAAUGGUAACGCGUCUCCGUCCUAAGGAGAAGACUGCGGGUUCGAGUCCCGUACGGUACG [C11G G12A C31G A69U], the yeast fitness was at most 0.5. Take GUUCCGUUGGGCUAAUGGUAACGCGUCUCCCUCCUAAGGAGAAGACUGCGGGUUCGAGUAACGUACGGAACG [C11G G12C C60A C61A]: the yeast fitness is at most 0.5. As for GUUCCGUUGGGCUAAUGGUCACGGGUCUCCCUCCUAGGGAGAAGACUGCGGGUUCGAGUGUCGUACGGAACG [C11G G12C A20C C24G A37G C60G C61U], the figure is at most 0.5; as for GUUCCGUUGGGGUAAUGGUAACGCGUCUCCCUCCUAAGGAGAAGACUGCGGGUUCGAGUCGGGUACGGAACG [C11G C61G C62G], at most 0.5; as for GUUCCGUUGGGCUAAUGGUGACGCGUCUCCCUCCUAAGGAGAGGCCUGCGGGUUCGAGUCCCGUACAGAACG [C11G G12C A20G A43G A45C G67A], at most 0.5. As for GUUCCGUUGGGAUAAUGGUAACGCGUCUCCCUCCUAAGGAGUAGACUGCGGGUUCGAGUCCCGUACGGAACG [C11G G12A A42U], the figure is at most 0.5; as for GUUCCGUUGGGCUAAUGGUAACGCGUCUCCCUUCUAAGGAGAAGACUGCGGGUUCGAGUUCCGUACGGAACG [C11G G12C C33U C60U], at most 0.5. Take GUUCCGUUGGGGUAAUGGUAACGCGUCUCCCUCCUAAGGAGAAGAUUGCGGGUUCGAGUCCCGUUCGGAACG [C11G C46U A65U]: the yeast fitness was found to be 0.561. Take GUUCCGUUGGGGUAAUGCUUACGCGUCUCCCUGGUAAGGAGAAGACUGCCGGUUCGAGUCCCGUACGGAACG [C11G G18C A20U C33G C34G G50C]: the yeast fitness came to 0.632. Consider GUUCCGUUGGGAUAAUGGUAACGCGUCUCGGACCUAAGGAGAAGACUGCGGGUUCGAGUCCCGUAUGGAACG [C11G G12A C30G C31G U32A C66U], for which the yeast fitness was at most 0.5.

GUUCCGUUGGGCUAAUGGUAACGCGUCUCCCUCCUAAGGAGAAGACUGUGGGUUCGAGUGCCGUACGGAACG [C11G G12C C49U C60G]: the yeast fitness is at most 0.5.

Consider GUUCCGUUGGGGUAAUGGUAACGCGUCUCCCUCCUAAGGAGAAGAUUGCGAGUUCGAGUCCCGUACGGAACG [C11G C46U G51A], for which the yeast fitness worked out at 0.649. Regarding GUUCCGUUGGGGUAAUGGUAACGCGUCUCCCUCCUAAGGAGAAGAUUGAGGGUUUGAGUCCCGUACGGAACG [C11G C46U C49A C55U], the yeast fitness worked out at 0.661. As for GUUCCGUUGGGGUAAUCGUAACGCGUCUCCCUCCUAAGGAGAAGACUGCGGGUUCGAGUCCCAUACGGAACG [C11G G17C G63A], the figure is at most 0.5.

Turning to GUUCCGUUGGGGUAAUCGUAACGCGUCUCCCUCCUAAGGGGAACACUGCGGGUUCGAGCCCCGUACGGAGCG [C11G G17C A40G G44C U59C A70G], the yeast fitness stood at 0.603.

Take GUUCCGUUGGGGUAAUGGUAACGCGUCUCCCUCUUAAGGAGAACACUGCCGGUUCGAGUCCCGUAUGGAACG [C11G C34U G44C G50C C66U]: the yeast fitness is at most 0.5.

Turning to GUUCCGUUGGGGUAAUGCUAACGCGUCUCCCUCCUAAGGAGAAGACUGCGGGUUCGAGUCCCGUACGGAACG [C11G G18C], the yeast fitness was determined as 0.611. On to GUUCCGUUGGGGUAAUGGUAACGCGUCUCCCUCCUAAGGAGAAGACUGUGGGUUCGAGUCCCAUACGGAACG [C11G C49U G63A], for which the yeast fitness was at most 0.5. GUUCCGUUGGGGUAAUCGUAACGCGUCUUCCUCCUAAGGAGAAGACUGCGAGUUCGAGUCCCGUACGGAACG [C11G G17C C29U G51A]: the yeast fitness is 0.625.

In the case of GUUCCGUUGGGGUAAUGGUAACGCGUCUCCCUCCUAAGGAGAAGAGUGCGGGUUCGAGUCCAGUACGGAACG [C11G C46G C62A], the yeast fitness was at most 0.5.

Consider GUUCCGUUGGGGUAAUAGUAAUGCGUUUCCCUCCUAAGGAGAAGACUGCGGGUUCGCGUCCCGUACGGAACG [C11G G17A C22U C27U A57C], for which the yeast fitness is at most 0.5.

As for GUUCCGUUGGGGUAAUGGUAACGCGUCUCCCUCCUAAGGAGAAGACUGUGGGUUCGAGUCCCGUACGGAGCG [C11G C49U A70G], the yeast fitness was 0.573. Next, GUUCCGUUGGGGUAAUGGUAACGCGUCUCCCUCCUAAGGAGAAGACUGCGGGUUCGAGUCCUGUACGGAACG [C11G C62U]: 0.579. For GUUCCGUUGGGGUAAUGGUAACGCGUCUCCCUCCUAAGGAGAAGACUGCGGGUUCGAGUUCGGUACGGAGCG [C11G C60U C62G A70G], the yeast fitness was at most 0.5. Next, GUUCCGUUGGGGUAAUGGUAACGCGUCUCCCUCCUAAGGAGAAGACUGUGGGUUCGACUCCCGUACGGAACG [C11G C49U G58C]: 0.597. For the variant GUUCCGUUGGGGUAAUGGUAACGCGUCUCCCUCCUAAGGAGAAGACUGCGGGUUAGAGUCCCAUACGGAACG [C11G C55A G63A], the yeast fitness was determined as 0.553. For the variant GUUCCGUUGGGCUAAUGGUCACGGGUCUCCCUCCUAAGCAGAAGACUGCGGGUUCGAGUACCGUACGGAACG [C11G G12C A20C C24G G39C C60A], the yeast fitness was at most 0.5. Turning to GUUCCGUUGGGGUAAUGGUAACGCGUCUCCCUCCUAAGGAGAAGAUUGCGCGUUCGAGUCCCGUAGGGAACG [C11G C46U G51C C66G], the yeast fitness was at most 0.5. As to GUUCCGUUGGGGUAAUGGUAACGCGUCUCCCUCCUAAGGAGAAGAGUGCCGGUUCGAGUCCCGUACGGAACG [C11G C46G G50C], the yeast fitness stood at 0.694. As for GUUCCGUUGGGGUAAUAGUAACGCGUCUCGCUCCUAAGGAGAAGACUGCGGGUUCGAGUCGCGUACGGAACG [C11G G17A C30G C61G], the figure is at most 0.5; as for GUUCCGUUGGGCUAAUGGUAGCGCGUCUCCCUCCAAAGGAGAAGACUGCGAGUUCGAGUCCCGUACGGAACG [C11G G12C A21G U35A G51A], 0.732; as for GUUCCGUUGGGGUAAUGGUAACGCGUCUCCCUCCUAAGGAGAAGACUGUGGGUUCGAGUCCCGUAUGGAACG [C11G C49U C66U], at most 0.5.
